A selection: hits, their analogues and other compounds. The true share with any hit is near 1.5%.
SENP1 inh – blocks the human SENP1 SUMO protease catalytic domain. inhibition, % at 10 µM. recombinant SENP1 catalytic domain, CyPet-SUMO1-YPet FRET cleavage. Q9P0U3. 360,000 tested, 0.21% active;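 active means inhibition at least 30% at 10 µM, raw YFP signal under a set limit, fluorescence ratio 0.5 to 1.5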
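Test system: recombinant human SENP1 catalytic domain, His6-tagged / Medium: pH 8 Tris buffer with EDTA, NaCl, BME, BSA, NP40, catalase / Also added: SUMO1 FRET substrate flanked by Cypet and Ypet, 25 nM / Times: 50 min reaction at room temperature / Signal: FRET, CFP and YFP emission / Control set: no-enzyme low control and enzyme-plus-DMSO high control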
Myeloid diff MLP – myeloid differentiation induction; ER-HoxA9 myeloid progenitors, lysozyme-GFP differentiation, flow cytometry; calls only at 10 µM; 360,000 tested, 1% active; AID 624256;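 active means normalized GFP-positive differentiation at or above the plate's own cutoff, the solvent-only control mean plus 3 SD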;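 further: cells exposed to compound for four days before flow analysis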
VLA-4 inh – inhibition in a human VLA-4 binding assay; P13612; VLA-4 expressing cells, ligand binding flow cytometry; inhibition, % (about 7 µM as worked out from the volumes in the protocol); 330,000 tested, 0.2% active; in the data active means inhibition above about 50%
Target sequence (P13612 whole entry, looked up): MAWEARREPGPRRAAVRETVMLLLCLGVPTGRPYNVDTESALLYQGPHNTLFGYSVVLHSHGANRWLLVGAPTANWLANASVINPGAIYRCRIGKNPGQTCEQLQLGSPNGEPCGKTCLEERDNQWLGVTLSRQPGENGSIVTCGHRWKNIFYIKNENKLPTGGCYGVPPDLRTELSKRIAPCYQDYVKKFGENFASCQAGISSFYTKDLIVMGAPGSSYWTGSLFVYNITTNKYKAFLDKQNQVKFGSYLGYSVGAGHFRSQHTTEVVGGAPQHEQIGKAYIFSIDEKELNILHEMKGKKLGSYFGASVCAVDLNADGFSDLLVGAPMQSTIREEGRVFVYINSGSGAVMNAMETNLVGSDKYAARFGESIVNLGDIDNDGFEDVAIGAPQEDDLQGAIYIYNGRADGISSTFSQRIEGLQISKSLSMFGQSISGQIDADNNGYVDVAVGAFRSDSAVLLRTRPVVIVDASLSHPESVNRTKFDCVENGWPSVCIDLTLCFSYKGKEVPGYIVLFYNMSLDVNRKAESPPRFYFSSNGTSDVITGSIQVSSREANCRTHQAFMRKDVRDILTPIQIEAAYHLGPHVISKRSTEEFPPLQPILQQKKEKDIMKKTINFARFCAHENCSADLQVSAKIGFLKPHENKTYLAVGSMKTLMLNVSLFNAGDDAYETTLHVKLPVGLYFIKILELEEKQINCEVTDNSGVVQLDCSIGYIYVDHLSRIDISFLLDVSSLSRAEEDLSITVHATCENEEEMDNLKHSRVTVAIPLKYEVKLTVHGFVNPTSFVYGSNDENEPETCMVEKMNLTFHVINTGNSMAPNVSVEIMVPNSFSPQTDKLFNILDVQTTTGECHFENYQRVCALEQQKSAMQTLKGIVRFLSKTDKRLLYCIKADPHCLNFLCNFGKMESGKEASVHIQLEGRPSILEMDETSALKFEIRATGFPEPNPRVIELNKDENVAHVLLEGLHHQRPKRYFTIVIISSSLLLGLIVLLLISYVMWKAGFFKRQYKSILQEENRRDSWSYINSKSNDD
Platelet DG rel – platelet dense granule release activity | inhibition, %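 (compounds screened at 7.5 µM in platelet-rich plasma)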 | AID 1663 | 300,000 tested, 0.22% active | human platelet-rich plasma, SFLLRN dense granule ATP release, luminescence;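 active means mean replicate score, as percent of positive control, at or above 50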
VLA-4 mod pick – confirmation of allosteric modulators of human VLA-4 integrin. shares compounds with VLA-4 inh. 1,300 tested, 2% active. inhibition, % at 6.7 µM. U937 cells, HUTS-21 LIBS mAb binding, flow cytometry; LDV ligand present at threefold Kd; in the data active means inhibition above about 40%
SENP1 inh conf – SENP1 (human) inhibition, single concentration confirmation; 520 tested, 34% active; AID 651678; recombinant SENP1, CyPet-SUMO1-YPet FRET cleavage; shares compounds with SENP1 inh; inhibition, % at 10 µM; in the data active means inhibition mostly above about 35%, no sharp cut-off; inactive means mostly below about 32%
SENP1 kin conf – SENP1 (human) inhibition, kinetic confirmation; shares compounds with SENP1 inh; recombinant SENP1, CyPet-SUMO1-YPet FRET kinetic cleavage; inhibition, % at 10 µM; 520 tested, 26% active; AID 651690; in the data active means inhibition mostly above about 32%, no sharp cut-off; inactive means mostly below about 29%
Myeloid diff – compounds promoting myeloid differentiation | shares compounds with Myeloid diff MLP | ER-HoxA9 myeloid progenitors, GFP/Mac1 double-positive flow | calls only | 2,300 tested, 2% active;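 active means share of green or green-and-red cells above 9 and 9% in run 1 or 4 and 3% in run 2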
GFP autofluor – compound fluorescence in myeloid differentiation counter-screen; ER-HoxA9 myeloid progenitors, no estrogen, GFP autofluorescence flow cytometry; vehicle wells 0%, positive control 100%; 2,300 tested, 7.4% active; fluorescence response, % (concentration not given with the values); shares compounds with Myeloid diff MLP; AID 651707;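 active means over 5% cells positive for green fluorescent reporter, or over 2% positive for both it and APC stain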
A number is an active result; i = inactive; nt = no result shown; + = active, no number.

SMILES | SENP1 inh | Myeloid diff MLP | VLA-4 inh | Platelet DG rel | Myeloid diff | GFP autofluor | others
O=C1NC(=O)C(=Cc2ccc(-c3ccccc3[N+](=O)[O-])o2)C(=O)N1 | i | i | i | i | nt | nt
O=C1NCN(c2ccccc2)C12CCN(C(c1ccnc3ccccc13)c1nnnn1Cc1ccccc1)CC2 (configuration not stated) | i | i | nt | nt | nt | nt
Cc1c(NS(=O)(=O)c2ccccc2)ccc([N+](=O)[O-])c1Cl | i | i | nt | nt | nt | nt
Cc1cc(OCC(=O)NCc2ccncc2)c2c3c(c(=O)oc2c1)CCC3 | i | i | i | i | nt | nt
CCOP(=S)(OCC)c1ccc(N(C)C)cc1 | i | + | i | i | i | i
CCN(CC)CCCN=Cc1c(O)n(-c2cccc(C)c2C)c(=O)[nH]c1=O | i | + | i | i | i | i
COc1ccc(N=Nc2c(O)[nH]c(=S)[nH]c2=O)cc1 | 48 | i | i | i | nt | nt | SENP1 inh conf=43;SENP1 kin conf=i
Nc1cccc2c1Cc1cc([N+](=O)[O-])ccc1-2 | 73 | i | nt | nt | nt | nt | SENP1 inh conf=i;SENP1 kin conf=i
O=c1c2ccccc2nc(/C=C/c2ccc(O)c(O)c2)n1-c1ccccc1 | i | i | i | i | i | i
O=C1CN=C(c2ccc(Br)cc2)c2c(sc3c2CCCC3)N1CCN1CCCCC1 | i | i | 55 | i | nt | nt | VLA-4 mod pick=i
O=c1[nH]c2ccccc2n1C1CCN(C(c2ccccc2OC(F)(F)F)c2nnnn2-c2ccc3c(c2)OCCO3)CC1 (configuration not stated) | i | i | nt | nt | nt | nt
C[C@]12CCC(=O)C=C1CCC1C2CC[C@@]2(C)C1CC[C@@]2(O)CC#N (some centres not stated) | i | + | i | nt | i | i
O=C1NC(=O)N(Cc2cccs2)C(=O)/C1=C/c1ccc(N2CCOCC2)cc1 | i | nt | i | i | nt | nt
O=c1[nH]c(=S)[nH]c(O)c1N=Nc1ccc2c(c1)OCCO2 | 36 | + | i | i | i | i
COC(=O)C[C@]1(C(=O)OC)CN(C#N)N(c2ccc(Cl)cc2)C12c1ccccc1-c1ccccc12 | i | nt | 57 | i | nt | nt | VLA-4 mod pick=i
COC(=O)NC(=C(Cl)Cl)P(=O)(c1ccccc1)c1ccccc1 | i | + | i | i | i | i
COC(=O)[C@]1(C)C[C@H]1[C@H](NP(=O)(c1ccccc1)c1ccccc1)c1ccccc1 | i | i | i | i | i | i
O=C(N/N=C/c1c(O)n(Cc2ccco2)c(=O)[nH]c1=O)c1ccccc1O | i | i | i | i | nt | nt
COc1ccccc1N1C(=O)CC(=O)NC1=O | i | i | i | i | nt | nt
O=c1[nH]c(=S)n(-c2ccc(Br)cc2)c(O)c1C=Nc1ccc(N2CCOCC2)cc1 | i | i | i | i | nt | nt
N=C1c2ccccc2CN1c1cccc([N+](=O)[O-])c1 | i | i | i | i | nt | nt
CCN1C[C@]2(CO)CC[C@H](OC)[C@@]34C2[C@H](OC)[C@@](O)(C13)[C@@]1(O)C[C@H](OC)[C@H]2C[C@@H]4[C@@H]1[C@H]2OC | i | i | i | nt | nt | nt
Fc1ccccc1N1CCN(Cc2ccc3c(c2)OCO3)CC1 | i | i | i | nt | i | i
CNC(=O)Oc1cccc(-c2cn3cc(OC(=O)NC)ccc3n2)c1 | i | i | i | nt | nt | nt
CCN(CC)C(=O)c1ccc(NC(=O)c2cccc(S(=O)(=O)N3CCN(Cc4ccccc4)CC3)c2)cc1 | i | i | i | i | i | i
SMILES | SENP1 inh | Myeloid diff MLP | VLA-4 inh | Platelet DG rel | Myeloid diff | GFP autofluor | others
COc1ccc(C(O)(c2ccccc2)c2ccncc2)cc1 (configuration not stated) | i | i | nt | nt | nt | nt
CCOC(=O)C1=C(C)c2ccccc2OC1(C(=O)OCC)c1ccccc1 (configuration not stated) | i | i | nt | nt | i | i
O=[N+]([O-])c1ccc(N2CCCCCC2)c2nonc12 | i | i | i | i | nt | nt
CCCCOP(=O)(CN1CCOCC1)OCCCC | i | i | 91 | i | nt | nt | VLA-4 mod pick=i
CCC(C)N1C(=O)/C(=C/c2ccc3c(c2)CCN3CCCCl)C(=O)NC1=S (configuration not stated) | i | i | i | i | nt | nt
COc1ccc(C(=O)OC2C[C@H]3CC[C@H](C2)N3C)cc1OC (some centres not stated) | i | i | i | nt | nt | nt | VLA-4 mod pick=i
O=C(O)CCCc1ccc(N(CCCl)CCCl)cc1 | i | i | i | i | nt | nt
COc1ccc(C2=NCC(=O)N(CC(=O)NCc3ccco3)c3sc4c(c32)CCCC4)cc1 | i | i | i | i | i | i
COC(=O)[C@@H]1[C@@H](C(=O)OC)C2(c3ccccc3-c3ccccc32)N(c2ccc(Cl)cc2)N1C#N | i | nt | 58 | i | nt | nt | VLA-4 mod pick=i
Cc1cccc(-n2c(O)c(/C=C/C=Nc3ccccc3)c(=O)[nH]c2=O)c1 | i | i | i | i | nt | nt
C[C@]1(O)CCC2C3CC[C@H]4C[C@@H](OC(=O)[C@@H](N)CCCCN)CC[C@]4(C)C3CC[C@@]21C (some centres not stated) | i | i | nt | nt | nt | nt
O=[N+]([O-])c1cc(-c2ccc([As](=O)(O)O)cc2)ccc1[As](=O)(O)O | nt | nt | i | i | nt | nt
Cc1cc2c(C(F)(F)F)cc(=O)oc2c2c1NCCC2 | i | i | i | i | nt | nt
COC(=O)C1=C(c2ccc(C(C)=O)cc2)C[C@@H]2CC[C@H]1N2C | i | i | i | nt | nt | nt
CN1C2CCC1CC(OC(=O)c1ccc(Cl)cc1)C2 (configuration not stated) | i | i | i | i | nt | nt | VLA-4 mod pick=i
CCN(CC)C(=O)c1ccc(NC(=O)c2cc(S(=O)(=O)N3CCCCCC3)ccc2OC)cc1 | i | i | i | i | nt | nt
CN(c1ccc(O)cc1)c1ccc([N+](=O)[O-])c2nonc12 | i | + | nt | nt | i | i
Cc1ccc(C(=O)N/C(=C\Cl)P(=O)(c2ccccc2)c2ccccc2)cc1 | i | i | i | i | nt | nt
Cc1cc(/C=C2\C(=O)NC(=O)N(C)C2=O)c(C)n1-c1ccc2c(c1)OCO2 | 35 | i | i | i | nt | nt | SENP1 inh conf=i;SENP1 kin conf=i
O=C1NC(=O)N(Cc2ccccc2Cl)C(=O)/C1=C/N1CCOCC1 | i | i | i | i | i | i
CCOc1ccc(C(=O)OC2CC3CCC(C2)N3C)cc1 (configuration not stated) | i | i | i | i | nt | nt | VLA-4 mod pick=i
O=C(O)c1nn(Cc2ccc(Cl)cc2Cl)c2ccccc12 | i | i | i | i | nt | nt
CN1C2CCC1CC(OC(=O)c1ccc(Cl)cc1)(C(=O)O)C2 (configuration not stated) | i | i | i | i | nt | nt | VLA-4 mod pick=i
Cc1cc(OCC(=O)NCc2ccc(S(N)(=O)=O)cc2)c2c3c(c(=O)oc2c1)CCC3 | i | i | 53 | i | nt | nt | VLA-4 mod pick=i
